ChEMBL document CHEMBL1123476, “Synthesis of congeners and prodrugs of the benzene maleimide photoadduct mitindomide as potential antitumor agents. 2” (J Med Chem, 1986)
Values joined by “and” are separate entries in the source; they are usually repeats but may differ in a detail not shown here. Equal values may be shown once.

Legend:
[1] = Solubility was determined; INS= less than 0.1; format: physicochemical
P388 [2] = assay: (§1) Antitumor activity in P-388 lymphocytic leukemia system at 200 mg/kg dose levels per injection.; format: functional, Mus musculus
How it was run: (§2)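 P-388 leukemia in animals, Q01D×09 schedule: dose given daily for 9 days, in mg/kg per injection. Read-outs are survivors on day 4 (live/total animals), body-weight difference test minus control (g), and % T/C (median lifetime of treated ÷ median lifetime of controls × 100). Some compounds were tested in independent runs at different times.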

P388 [3] = assay: (§3) Antitumor activity in P-388 lymphocytic leukemia system at 100 mg/kg dose levels per injection.; format: functional, Mus musculus; how it was run: as §2
P388 [4] = assay: as §3; format: functional, Mus musculus; remark: listed apart in the source
How it was run: (§4)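 P-388 leukemia in vivo, dosed Q01D×09 (one injection daily for 9 days, mg/kg per injection). Activity is %T/C, the median lifetime of treated animals divided by that of controls, ×100. Live animals on day 4 were counted against the total (survivors day 4). Repeat tests were done independently at different times.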

P388 [5] = assay: Antitumor activity in P-388 lymphocytic leukemia system at 25 mg/kg dose levels per injection.; format: functional, Mus musculus; how it was run: as §2
P388 [6] = assay: Compound was tested for antitumor activity in P-388 lymphocytic leukemia system at 400 mg/kg dose levels per injection; 5/6; format: functional, Mus musculus; how it was run: as §2
P388 [7] = assay: (§5) Antitumor activity in P-388 lymphocytic leukemia system at 50 mg/kg dose levels per injection.; format: functional, Mus musculus; how it was run: as §2
P388 [8] = assay: Antitumor activity in P-388 lymphocytic leukemia system and the difference in body weight calculated at 100 mg/kg dose levels per injection.; format: functional, Mus musculus; details: 100 mg/kg
P388 [9] = assay: Antitumor activity in P-388 lymphocytic leukemia system and the difference in body weight was calculated at 200 mg/kg dose levels per injection.; format: functional, Mus musculus; details: 200 mg/kg
P388 [10] = assay: Antitumor activity in P-388 lymphocytic leukemia system and the difference in body weight was calculated at 25 mg/kg dose levels per injection.; format: functional, Mus musculus
P388 [11] = assay: Compound was tested for antitumor activity in P-388 lymphocytic leukemia system and the difference in body weight was calculated at 400 mg/kg dose levels per injection; format: functional, Mus musculus
P388 [12] = assay: Antitumor activity in P-388 lymphocytic leukemia system and the difference in body weight was calculated at 50 mg/kg dose levels per injection.; format: functional, Mus musculus
P388 [13] = assay: as §1; format: functional, Mus musculus; how it was run: as §4; remark: listed apart in the source
P388 [14] = assay: Compound was tested for antitumor activity in P-388 lymphocytic leukemia system at 25 mg/kg dose levels per injection; format: functional, Mus musculus; how it was run: as §4
P388 [15] = assay: as §5; format: functional, Mus musculus; how it was run: as §4; remark: listed apart in the source
P388 [16] = assay: Compound was tested for antitumor activity in P-388 lymphocytic leukemia system. at 400 mg/kg dose levels per injection; format: functional, Mus musculus; how it was run: as §4
P388 [17] = assay: Compound was tested for antitumor activity in P-388 lymphocytic leukemia system at 200 mg/kg dose levels per injection; 5/6; format: functional, Mus musculus; how it was run: as §2
P388 [18] = assay: Compound was tested for antitumor activity in P-388 lymphocytic leukemia system at 100 mg/kg dose levels per injection; 5/6; format: functional, Mus musculus; how it was run: as §2
P388 [19] = assay: Compound was tested for antitumor activity in P-388 lymphocytic leukemia system at 25 mg/kg dose levels per injection; 6/6; format: functional, Mus musculus; how it was run: as §2
P388 [20] = assay: Antitumor activity in P-388 lymphocytic leukemia system at 25 mg/kg dose levels per injection; format: functional, Mus musculus; how it was run: as §4
P388 [21] = assay: Compound was tested for antitumor activity in P-388 lymphocytic leukemia system at 200 mg/kg dose levels per injection; format: functional, Mus musculus; how it was run: as §4
P388 [22] = assay: Compound was tested for antitumor activity in P-388 lymphocytic leukemia system at 400 mg/kg dose levels per injection; 6/6; format: functional, Mus musculus; how it was run: as §2
P388 [23] = assay: Compound was tested for antitumor activity in P-388 lymphocytic leukemia system at 400 mg/kg dose levels per injection; format: functional, Mus musculus; how it was run: as §4
[24] = Solubility was determined; format: physicochemical
P388 [25] = assay: Compound was tested for antitumor activity in P-388 lymphocytic leukemia system at 400 mg/kg dose levels per injection; 3/6; format: functional, Mus musculus; how it was run: as §2
P388 [26] = assay: Compound was tested for antitumor activity in P-388 lymphocytic leukemia system at 400 mg/kg dose levels per injection; Toxic; format: functional, organism-based; set-up: dose 400 mg/kg; details: Mus musculus; how it was run: as §4
P388 [27] = assay: Compound was tested for antitumor activity in P-388 lymphocytic leukemia system. at 400 mg/kg dose levels per injection; Toxic; format: functional, organism-based; set-up: dose 400 mg/kg; details: Mus musculus; how it was run: as §4

SMILES: CCN(CC)CN1C(=O)C2C3C=CC(C2C1=O)C1C2C(=O)N(CN(CC)CC)C(=O)C2C31 (stereo not drawn)
- Solubility [1]: Insoluble
- Survivors at day 4 (P388 [2]): 6
- Survivors at day 4 (P388 [3]): 6
- T/C (P388 [4]; 100 mg/kg): 117% and 116%
- Survivors at day 4 (P388 [5]): 6
- Survivors at day 4 (P388 [6]): 5
- Survivors at day 4 (P388 [7]): 6
- Weight difference (P388 [8]): -0.8 g and -0.4 g
- Weight difference (P388 [9]): -0.7 g and -0.6 g
- Weight difference (P388 [10]): 0 g
- Weight difference (P388 [11]): -0.9 g
- Weight difference (P388 [12]; 50 mg/kg): -1 g and -0.5 g
- T/C (P388 [13]; 200 mg/kg): 139% and 125%
- T/C (P388 [14]): 103%
- T/C (P388 [15]; 50 mg/kg): 111% and 102%
- T/C (P388 [16]): 111%

SMILES: O=C1NC(=O)C2C3C=CC(C12)C1C(=O)NC(=O)C31 (stereo not drawn)
- Solubility [1]: Insoluble
- Survivors at day 4 (P388 [17]): 5
- Survivors at day 4 (P388 [18]): 5
- T/C (P388 [4]): 97%
- Weight difference (P388 [4]): -2.4 g
- Survivors at day 4 (P388 [7]): 6
- Survivors at day 4 (P388 [19]): 6
- T/C (P388 [13]): 92%
- T/C (P388 [20]): 105%
- Weight difference (P388 [14]): -0.7 g
- T/C (P388 [15]): 100%
- Weight difference (P388 [15]): -1.1 g
- Weight difference (P388 [21]): -4.3 g

SMILES: O=C1NC(=O)C2C1C(C(=O)O)C1C3C(=O)NC(=O)C3C1C2C(=O)O (stereo not drawn)
- Solubility [1]: Insoluble
- Survivors at day 4 (P388 [2]): 6
- Survivors at day 4 (P388 [3]): 6
- T/C (P388 [4]): 97%
- Weight difference (P388 [4]): -0.7 g
- Survivors at day 4 (P388 [22]): 6
- Survivors at day 4 (P388 [7]): 6
- T/C (P388 [13]; 200 mg/kg): 92% and 91%
- T/C (P388 [15]): 94%
- Weight difference (P388 [15]): 0 g
- T/C (P388 [23]): 96%
- Weight difference (P388 [23]): -0.2 g

SMILES: CN1CCN(CN2C(=O)C3C4C=CC(C3C2=O)C2C(=O)N(CN3CCN(C)CC3)C(=O)C42)CC1 (stereo not drawn)
- Solubility [24]: 2%
- Survivors at day 4 (P388 [2]): 6
- Survivors at day 4 (P388 [3]): 6
- T/C (P388 [4]; 100 mg/kg): 126% and 113%
- Survivors at day 4 (P388 [25]): 3
- Survivors at day 4 (P388 [7]): 6
- Weight difference (P388 [9]): -3.1 g and -3.6 g
- Weight difference (P388 [11]): -6.4 g
- Weight difference (P388 [12]): 0 g
- T/C (P388 [13]; 200 mg/kg): 122% and 128%
- T/C (P388 [26]): Toxic
- T/C (P388 [15]): 108%

SMILES: CC1=CC2(C)C3C(=O)NC(=O)C3C1C1(C)C3C(=O)NC(=O)C3C21 (stereo not drawn)
- Solubility [1]: Insoluble
- Survivors at day 4 (P388 [2]): 6
- Survivors at day 4 (P388 [3]): 6
- T/C (P388 [4]): 109%
- Weight difference (P388 [4]): -1.5 g
- Survivors at day 4 (P388 [22]): 6
- Survivors at day 4 (P388 [7]): 6
- T/C (P388 [13]): 97%
- T/C (P388 [15]): 108%
- Weight difference (P388 [15]): -0.9 g
- T/C (P388 [16]): 101%
- Weight difference (P388 [21]): -1.8 g
- Weight difference (P388 [23]): -5.3 g

SMILES: CN1C(=O)C2C3C=CC(C2C1=O)C1C2C(=O)N(C)C(=O)C2C31 (stereo not drawn)
- Solubility [1]: Insoluble
- Survivors at day 4 (P388 [2]): 6
- Survivors at day 4 (P388 [3]): 6
- T/C (P388 [4]): 111%
- Weight difference (P388 [4]): -0.8 g
- Survivors at day 4 (P388 [22]): 6
- Survivors at day 4 (P388 [7]): 6
- T/C (P388 [13]; 200 mg/kg): 111% and 104%
- T/C (P388 [15]): 108%
- Weight difference (P388 [15]): -0.9 g
- Weight difference (P388 [21]; 200 mg/kg): -0.8 g and -1.4 g
- T/C (P388 [23]): 135%
- Weight difference (P388 [23]): -2 g

SMILES: CC(=O)OC(C(=O)O)N1C(=O)C2C3C=CC(C2C1=O)C1C2C(=O)N(C(OC(C)=O)C(=O)O)C(=O)C2C31 (stereo not drawn)
- Survivors at day 4 (P388 [2]): 6
- Survivors at day 4 (P388 [3]): 6
- T/C (P388 [27]): Toxic
- T/C (P388 [4]; 100 mg/kg): 123% and 113%
- Survivors at day 4 (P388 [5]): 6
- Survivors at day 4 (P388 [25]): 3
- Survivors at day 4 (P388 [7]): 6
- Weight difference (P388 [9]): -1.2 g and -0.5 g
- Weight difference (P388 [10]): 0.2 g
- Weight difference (P388 [11]): -5.7 g
- Weight difference (P388 [12]): -0.3 g
- T/C (P388 [13]; 200 mg/kg): 175% and 125%
- T/C (P388 [14]): 103%
- T/C (P388 [15]): 110%
